Results from paper PMC3919449 (Chemistry & biology, 2013).

Assays:
BE(2)-C cells [1] = assay: GE-HTS neuroblastoma differentiation signature in BE; format: cell-based; conditions: for induction of the differentiation signature (differentiation score): two days of treatment
Method in brief: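 In BE(2)-C cells with 2 nM cisRA as differentiation enhancer, test compound applied at eight concentrations in duplicate for 2 days. Controls were 1 μM cisRA (positive) and DMSO (negative), plus a cisRA dose-response plate per run. GE-HTS gave the differentiation score. AUC: cubic natural spline at 50 points over log dose, trapezoid areas against the mean DMSO score, divided by log-concentration range.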

SH-SY5Y = assay: GE-HTS neuroblastoma differentiation signature in SH-SY5Y; format: cell-based; conditions: second cell line
[2] = tested on: Kelly, LAN-1, BE(2)-C, and SH-SY5Y; assay: ATP-based viability; conditions: four neuroblastoma cell lines, five days of treatment
Method in brief: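 Kelly, LAN-1, BE(2)-C and SH-SY5Y grown in DMEM with 10% FBS and 1% penicillin-streptomycin with glutamine, identity confirmed by STR profiling. Cells exposed to test compound over a 9-point concentration range for five days; viability read by ATP luminescence (CellTiter Glo) per manufacturer's instructions.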

BE(2)-C cells [3] = assay: NF-M immunofluorescence, morphologic changes; format: cell-based; conditions: NF-M labeling
Method in brief: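 BE(2)-C cells treated in duplicate with DMSO vehicle or the test compound for 72 h. Cells washed, fixed in 4% formaldehyde and permeabilized with 0.2% Triton X-100. Stained with monoclonal anti-NF-M and an Alexa Fluor 568 secondary. Mounted in antifade with DAPI counterstain; neurite projections examined.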

[4] = tested on: histone H3 acetylation in BE(2)-C cells; assay: Immunoblot for acetylated histone H3; format: cell-based; conditions: six hours of treatment
Method in brief: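 BE(2)-C cells exposed to the test compound or DMSO for six hours; nuclear extracts then immunoblotted for acetylated histone H3.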

HDACs 4-9 = assay: HDAC activity assay, other HDACs; format: biochemical; conditions: HDACs 4-9, same concentration range
Method in brief: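 Recombinant full-length HDAC preincubated 3 h with test compound, then fluorogenic substrate at Km: MAZ1600 for HDAC6 (9 μM); MAZ1675 for HDAC4 (10 μM), 5 (40 μM), 7 (22 μM), 8 (282 μM), 9 (26 μM). Trypsin-coupled AMC release read every 5 min; linear-range rate normalized to DMSO (<0.5%); IC50 by unconstrained logistic regression.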

[5] = tested on: Kelly, LAN-1, BE(2)-C, and SH-SY5Y; assay: GE-HTS differentiation signature in four neuroblastoma cell lines; format: cell-based; conditions: two day and five day time points
Method in brief: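 Cells grown in DMEM with 10% FBS and 1% penicillin-streptomycin with glutamine, then exposed to the test compound over a concentration range for 2 or 5 days. Read-out is GE-HTS: ligation-mediated amplification with fluorescent bead detection of 59 signature genes. Differentiation score is the signature-gene expression divided by mean control-gene expression, summed with weights/signs from cisRA vs DMSO controls. Four replicates; one-way ANOVA with Bonferroni versus DMSO.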

Row | Compound | induction of the differentiation signature (differentiation score) (BE(2)-C cells [1]) | other results
1 | CC1=C(/C=C/C(C)=C/C=C/C(C)=C/C(=O)O)C(C)(C)CCC1 [ATRA, all-trans retinoic acid] | induce the differentiation signature in a dose-dependent manner | –
2 | C[C@H](CO)N1C[C@H](C)[C@H](CN(C)Cc2ccc(C(=O)Nc3ccccc3N)cc2)Oc2c(cccc2N(C)C)C1=O [BRD6332] | greatly dampened differentiation activity | –
3 | C[C@H](CO)N1C[C@H](C)[C@H](CN(C)Cc2ccc(C(=O)Nc3ccccc3N)cc2)Oc2ccc(N(C)C)cc2C1=O [BRD6819] | induced the differentiation signature in a manner similar to BRD8430 | induction of the differentiation signature (SH-SY5Y): confirmed to induce the differentiation signature
4 | C[C@H](CO)N1C[C@H](C)[C@H](CN(C)Cc2ccc(C(=O)Nc3ccccc3N)cc2)Oc2ccc(N(C)C)cc2CC1=O [BRD8430] | significantly inducing the signature at all eight concentrations tested | viability [2]: reduced the viability; morphologic changes consistent with differentiation (BE(2)-C cells [3]): induced morphologic changes, including neurite outgrowth; histone H3 acetylation [4]: increased histone H3 acetylation in a concentration-dependent manner; induction of the differentiation signature (SH-SY5Y): confirmed to induce the differentiation signature; AUC of the differentiation score across eight concentrations (BE(2)-C cells [1]; two days, eight concentrations): highest AUC value of the 32 compounds evaluated; IC50 for inhibition of the other HDACs (HDACs 4-9): not able to determine IC50 values; induction of the differentiation signature [5]: induce the differentiation signature in a concentration-dependent manner
5 | CC(=O)Nc1ccc(C(=O)Nc2ccccc2N)cc1 [CI-994] | significantly induced differentiation at multiple concentrations | –
6 | Nc1ccccc1NC(=O)c1ccc(CNC(=O)OCc2cccnc2)cc1 [MS-275] | significantly induced differentiation at multiple concentrations | –
7 | O=C(CCCCCCC(=O)Nc1ccccc1)NO [Vorinostat, vorinostat] | significantly induced differentiation at multiple concentrations | –
8 | CC1=C(/C=C/C(C)=C/C=C/C(C)=C\C(=O)O)C(C)(C)CCC1 [cisRA, 13-cis retinoic acid] | induce the differentiation signature in a dose-dependent manner | –
